From PubChem BioAssay AID743238 (Broad Institute, 2013) come the findings set out here.

Several values for one entry are separate records, joined by “and”; a condition that tells them apart may be missing. Equal entries are not always repeated. Among all 360,000 compounds or so, about 200 (0.056%) were called active.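 The calls were made as follows: active = mean normalized replicate activation at least 10% and every replicate at or above 10%; inconclusive = only one of the two criteria met; inactive = mean below 10% and not all replicates reach 10%.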 Many of the other results were omitted from the sample, so actives are more common in it than they were.

This assay in a line: Xi reactivation inducers in mouse fibroblasts – imaging, XiGFP fibroblasts, GFP high-content imaging, set 2, primary screen (AID 743238).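 Also: 0% = median of on-plate neutral control wells and 100% = ellipticine 6 µM median.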 The conditions noted are these: % GFP-positive cells imaging, 3 d, at 7.58 µM, stronger effect = higher value, cells co-treated with 5-aza-dC sensitizer, scaled so ellipticine positive control = 100%. The method in brief:
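Schedule: 3 d treatment, 15 min room-temperature fixation; system: 68-5-11 XiGFP fibroblast line; buffer or medium: DMEM plus 5-aza-dC sensitizer; control set: ellipticine 6 µM positive control; compound: one concentration, pinned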
Turning to `CCC(=O)Nc1ccc2c(c1)C(=O)N(C)C[C@H](OC)[C@H](C)CN(C(=O)c1ccccc1F)[C@@H](C)CO2`, the activation is 0.375% (inactive).

On to `COc1ccc(NC(=O)N(C)C[C@@H]2OCCCC[C@H](C)Oc3ccc(NS(=O)(=O)c4c(C)noc4C)cc3C(=O)N([C@@H](C)CO)C[C@@H]2C)cc1`, for which the activation was 0.115% (inactive). Regarding `COc1cccc(S(=O)(=O)N[C@H]2C=C[C@H](CC(=O)NC3Cc4ccccc4C3)O[C@H]2CO)c1`, the activation is 0.645% (inactive). In the case of `C[C@H](CO)N1C[C@H](C)[C@H](CN(C)Cc2ccncc2)Oc2ccc(NS(=O)(=O)c3cn(C)cn3)cc2C1=O`, the activation was -0.119% (inactive). Regarding `CO[C@@H]1CN(C)C(=O)c2cc(NC(=O)NC3CCCC3)ccc2OC[C@H](C)NC[C@H]1C`, the activation is 0.41% (inactive). `Cc1noc(C)c1NC(=O)N[C@@H]1C=C[C@@H](CC(=O)Nc2ccccc2)O[C@H]1CO`: the activation was 0.193% (inactive). Under `O=C(c1ccccn1)N1CC2(C1)[C@@H](c1ccccc1)[C@@H](CO)N2C(=O)C1CCCCC1` stands -0.0175% (inactive); under `CCC(=C/c1sc2ccc3ccccc3c2[n+]1C)/C=C1\Sc2ccc3ccccc3c2N1C`, 68% (active). Consider `COc1ccc2c3c(n(C)c2c1)[C@H](CO)N(Cc1ccccc1)CC31CCN(C)CC1`, for which the activation was 0.287% (inactive). To `CO[C@@H]1CN(C)C(=O)c2cc(NC(=O)C3CCCC3)ccc2OC[C@@H](C)N(C(=O)Nc2ccc(C(F)(F)F)cc2)C[C@H]1C` belongs 0.0025% (inactive). To `CO[C@@H]1CN(C)C(=O)c2ccc(NC(=O)C3CC3)cc2OC[C@H](C)N(C(=O)c2ccccc2)C[C@@H]1C` belongs 0.643% (inactive); to `O=C([C@@H]1[C@@H](CO)[C@@H]2Cn3c(ccc(C4=CCCC4)c3=O)[C@H]1N2C(=O)c1ccncc1)N1CCCCC1`, 0.116% (inactive); to `C[C@H](CO)N1C[C@H](C)[C@H](CN(C)S(=O)(=O)c2ccc(Cl)cc2)Oc2ccc(NC(=O)C3CCCCC3)cc2C1=O`, -0.051% (inactive). As to `C[C@@H]1CN([C@H](C)CO)C(=O)c2cccc(NS(C)(=O)=O)c2O[C@@H]1CN(C)S(=O)(=O)c1cccs1`, the activation was -1.35% (inactive). Under `COc1cccc(-c2ccc([C@@H]3[C@H]4CN(C(=O)c5cccnc5)CC(=O)N4[C@H]3CO)cc2)c1` stands 0.076% (inactive); under `C[C@@H]1CCCCO[C@H](CN(C)C(=O)CCCN(C)C)[C@H](C)CN([C@@H](C)CO)C(=O)c2cc(NS(=O)(=O)c3ccc(Cl)cc3)ccc2O1`, 0.114% (inactive); under `COc1ccccc1NC(=O)N1CC(=O)N2[C@H](CO)[C@@H](c3ccc(C#Cc4ccc(F)cc4)cc3)[C@H]2C1`, -0.0395% (inactive).

As for `CN1C(=O)c2cc(NC(=O)c3cccc(F)c3)ccc2OC[C@@H]2O[C@@H](CC(=O)NCC3CCCCC3)CC[C@H]21`, the activation was -0.045% (inactive) and -0.023% (inactive). `COc1ccc2c3c(n(C)c2c1)[C@@H](CO)N(C(C)=O)CC31CCN(Cc2ccc(Cl)cc2)CC1`: the activation is 0.225% (inactive). `C[C@@H]1CN([C@H](C)CO)C(=O)c2cc(NC(=O)CCCCCC(=O)Nc3ccccc3N)ccc2O[C@@H]1CN(C)S(=O)(=O)c1ccc(Cl)cc1`: the activation is -0.749% (inactive). To `C[C@@H]1CN([C@H](C)CO)C(=O)Cc2cc(NC(=O)Nc3ccc4c(c3)OCO4)ccc2O[C@@H]1CN(C)C(=O)Nc1ccccc1` belongs -0.384% (inactive). Under `COc1ccc2c3c([nH]c2c1)[C@@H](CO)N(C(C)=O)CC31CCN(Cc2ccccc2Cl)CC1` stands 0.131% (inactive). To `CN1CCN(C(=O)C[C@@H]2CC[C@@H]3[C@H](COC[C@H](O)CN3CC3CCOCC3)O2)CC1` belongs 0.0745% (inactive); to `C[C@H]1CN([C@@H](C)CO)C(=O)c2cccc(NS(=O)(=O)c3ccc(F)cc3)c2O[C@@H]1CN(C)C`, -0.0195% (inactive).

On to `Cc1ccc(-c2ccc([C@H]3[C@H]4CN(S(=O)(=O)c5cccc(F)c5)CC(=O)N4[C@H]3CO)cc2)cc1`, for which the activation is 0.287% (inactive).

As for `CO[C@H]1CN(C)C(=O)c2ccc(NC(=O)C3CCC3)cc2OC[C@H](C)NC[C@@H]1C`, the activation was 0.146% (inactive). Turning to `CO[C@@H]1CN(C)C(=O)c2cc(NC(=O)Nc3ccccc3F)ccc2OC[C@H](C)NC[C@H]1C`, the activation is -0.018% (inactive). Turning to `CCN(CC)c1ccc([N+](=O)[O-])cc1C(=O)O`, the activation was -0.147% (inactive). Under `O=S(=O)(NC1CC1)c1ccc2c3c(cccc13)CC2` stands 0.001% (inactive); under `COc1ccc2c3c(n(C)c2c1)[C@@H](CO)N(Cc1ccccc1F)CC31CCN(C(=O)C2CCOCC2)CC1`, -0.019% (inactive); under `O=C(C[C@H]1C[C@H]2c3cc(NC(=O)Nc4ccc(C(F)(F)F)cc4)ccc3O[C@H]2[C@@H](CO)O1)NCc1cccnc1`, 0.387% (inactive). With `C[C@@H]1CC=CC[C@@H](c2ccccc2)NC(=O)[C@@H](Cc2ccccc2)N(C)C(=O)c2ccccc2O1` (mixture of isomers), the activation is 0.0795% (inactive). Under `COc1ccc2c3c([nH]c2c1)[C@@H](CO)N(C(=O)c1ccccc1)CC31CCN(C(=O)Nc2cccc(F)c2)CC1` stands 0.295% (inactive); under `O=C(C[C@H]1C=C[C@@H](NC(=O)Nc2cc(F)ccc2F)[C@@H](CO)O1)NCc1ccc2c(c1)OCO2`, 0.137% (inactive); under `COCC#Cc1ccc([C@@H]2[C@@H](CO)N3C(=O)CN(C(=O)Nc4cc(F)ccc4F)C[C@@H]23)cc1`, 0.227% (inactive).

Consider `C[C@H]1CN([C@@H](C)CO)C(=O)CCCn2cc(nn2)CO[C@H]1CN(C)C(=O)Nc1ccc(F)cc1`, for which the activation is -0.396% (inactive). To `CCOC(=O)c1sc2nc(C)nc(SCC(N)=O)c2c1C` belongs -0.02% (inactive). To `C/C=C/c1ccc2c(c1)O[C@H](CN(C)C(=O)Cc1cccnc1)[C@@H](C)CN([C@H](C)CO)S2(=O)=O` belongs 0.77% (inactive); to `O=C(NCCc1c[nH]c2ccccc12)c1cc2ccccc2oc1=O`, -0.0325% (inactive); to `COc1ccc2c3c(n(C)c2c1)[C@H](CO)N(CC1CCOCC1)CC31CCN(C(C)=O)CC1`, 0.008% (inactive). Under `O=C(C1CCCC1)N1CC(=O)N2[C@@H](CO)[C@@H](c3ccc(-c4cccnc4)cc3)[C@@H]2C1` stands 0.207% (inactive); under `Nc1c(C(=O)c2cccs2)sc2nsc(SCCN3CCCCC3)c12`, 114% (active); under `C[C@@H]1CN([C@H](C)CO)C(=O)c2cccc(NS(=O)(=O)c3ccc(Cl)cc3)c2O[C@@H]1CN(C)CC1CC1`, 0.281% (inactive). Consider `C[C@H]1CN([C@@H](C)CO)C(=O)c2cc(Br)cnc2O[C@H]1CN(C)Cc1cccc(F)c1`, for which the activation is 0.497% (inactive). Under `COc1ccc(N2C(=O)C3CCCN3C2c2cc(OC)c(OC)cc2OC)cc1` (stereo not drawn) stands 0% (inactive); under `CC(C)NC(=O)N1[C@H](CO)[C@@H]2c3ccccc3N(C(=O)Nc3cccc(Cl)c3)C[C@@H]21`, 0.198% (inactive); under `O=C(C[C@@H]1C=C[C@H](NC(=O)C2CCC2)[C@@H](CO)O1)NCC1CC1`, 0.225% (inactive). To `COc1ccc(S(=O)(=O)Nc2cccc3c2O[C@H](CN(C)C(=O)Nc2cccc4ccccc24)[C@H](C)CN([C@@H](C)CO)C3=O)cc1` belongs -0.983% (inactive); to `Cc1ccc(S(=O)(=O)N(C)CC(=O)NCCc2c[nH]c3ccccc23)cc1`, 0.082% (inactive). Take `COc1ccc(NC(=O)Nc2ccc3c(c2)C(=O)N([C@@H](C)CO)C[C@@H](C)[C@@H](CN(C)C(=O)CCCN(C)C)OCCCC[C@@H](C)O3)cc1`: the activation is 0.0725% (inactive).

With `CO[C@H]1CN(C)C(=O)c2cc(NC(=O)C3CC3)ccc2OC[C@@H](C)NC[C@H]1C`, the activation is 0.168% (inactive). Under `O=C(c1cccc(F)c1)N1CC[C@@H]2[C@H](CO)Nc3ccc(C#Cc4ccccc4)cc3[C@@H]21` stands 0.0425% (inactive); under `O=C(N[C@@H]1CC[C@H](CCn2cc(C3CC3)nn2)O[C@H]1CO)c1cccnc1`, -0.107% (inactive). Under `O=C(NC1Cc2ccccc2C1)[C@H]1[C@H](CO)[C@H]2Cn3c(ccc(C4=CCCCC4)c3=O)[C@H]2N1CC1CC1` stands 0.397% (inactive).

Take `CC[C@H]1CC=CC[C@@H](C)Oc2ccccc2C(=O)N(C)[C@H](Cc2ccccc2)C(=O)N1` (mixture of isomers): the activation was -0.034% (inactive).

In the case of `CCCNC(=O)N1C[C@@H](C)[C@@H](OC)CN(C)C(=O)c2ccc(NC(=O)C3CCC3)cc2OC[C@@H]1C`, the activation was -0.29% (inactive). To `C[C@@H]1CN([C@@H](C)CO)C(=O)CCCn2cc(nn2)CO[C@@H]1CN(C)S(=O)(=O)c1cccc(F)c1` belongs -0.223% (inactive). To `CSc1nnc(SCc2nc3sc(C(=O)O)c(C)c3c(=O)[nH]2)s1` belongs 0.212% (inactive); to `C[C@@H](NC(=O)[C@H]1[C@H](CO)[C@H]2Cn3c(cccc3=O)[C@@H]1N2Cc1cccnc1)c1ccccc1`, 0.133% (inactive); to `Cc1cccc2cc3c(N)c(C(=O)N4CCCc5ccccc54)sc3nc12`, 39.9% (active). Under `C[C@@H]1CCCCO[C@@H](CN(C)C(=O)CCCN(C)C)[C@@H](C)CN([C@H](C)CO)C(=O)c2cc(NC(=O)Nc3ccc(F)cc3)ccc2O1` stands 0.229% (inactive). For the compound `COc1ccc2c(c1)c(C(=O)N/N=C/c1cccs1)c(C)n2C`, the activation was 0.148% (inactive).

On to `C[C@H](NC(=O)C[C@H]1C=C[C@@H](NC(=O)C2CCOCC2)[C@@H](CO)O1)c1ccccc1`, for which the activation is 0.456% (inactive).
